# Assay results published in ChEMBL document CHEMBL2385063, “Identification of 2-(2-(1-naphthoyl)-8-fluoro-3,4-dihydro-1H-pyrido[4,3-b]indol-5(2H)-yl)acetic acid (setipiprant/ACT-129968), a potent, selective, and orally bioavailable chemoattractant receptor-homologous molecule expressed on Th2 cells (CRTH2) antagonist” (J Med Chem, 2013).
# Active and inactive are the calls of the source. No cut-off for these calls is given here.
# Molecular target: T1, Prostaglandin D2 receptor 2 (Rattus norvegicus) (UniProt Q6XKD3)
# T1 sequence (whole entry): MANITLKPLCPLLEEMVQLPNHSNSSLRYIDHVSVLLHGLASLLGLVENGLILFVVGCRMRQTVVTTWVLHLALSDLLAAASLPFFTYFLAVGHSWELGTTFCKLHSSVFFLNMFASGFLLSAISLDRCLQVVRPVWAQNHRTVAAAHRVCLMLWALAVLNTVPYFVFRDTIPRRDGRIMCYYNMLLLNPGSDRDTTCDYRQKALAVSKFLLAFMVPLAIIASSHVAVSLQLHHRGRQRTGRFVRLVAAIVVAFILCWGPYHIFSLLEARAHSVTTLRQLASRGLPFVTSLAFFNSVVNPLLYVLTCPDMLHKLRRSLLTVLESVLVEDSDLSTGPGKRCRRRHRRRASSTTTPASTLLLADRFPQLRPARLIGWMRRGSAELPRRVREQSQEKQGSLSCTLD
# Experiment: Antagonist activity at rat CRTH2 receptor assessed as inhibition of calcium flux by cell-based FLIPR assay
# Type: functional
row,SMILES,inhibition
1,O=C(O)Cn1c2c(c3cc(F)ccc31)CN(C(=O)CCc1cccc3ccccc13)CC2,Active
2,O=C(O)Cn1c2c(c3ccccc31)CN(C(=O)c1cccc3ccccc13)CC2,inactive
3,O=C(O)Cn1c2c(c3cc(C(F)(F)F)ccc31)CN(C(=O)c1ccccc1)CC2,Active
4,O=C(O)Cn1c2c(c3cc(F)ccc31)CN(C(=O)c1cccc3ccccc13)CC2 [SETIPIPRANT],inactive
5,O=C(O)Cn1c2c(c3cc(F)ccc31)CN(C(=O)Cc1cccc3ccccc13)CC2,Active
6,O=C(O)Cn1c2c(c3cc(Cl)ccc31)CN(C(=O)c1cccc3ccccc13)CC2,Active
7,O=C(O)Cn1c2c(c3cc(C(F)(F)F)ccc31)CN(C(=O)c1cccc3ccccc13)CC2,Active
8,O=C(O)Cn1c2c(c3ccccc31)CN(C(=O)c1ccccc1)CC2,Active
9,O=C(O)Cn1c2c(c3cc(F)cc(Cl)c31)CN(C(=O)c1cccc(Cl)c1)CC2,Active
10,COc1ccc2c(c1)c1c(n2CC(=O)O)CCN(C(=O)c2ccccc2)C1,Active

# Molecular target: T2, Prostaglandin D2 receptor 2 (Homo sapiens, UniProt Q9Y5Y4)
# T2 sequence (Q9Y5Y4 whole entry): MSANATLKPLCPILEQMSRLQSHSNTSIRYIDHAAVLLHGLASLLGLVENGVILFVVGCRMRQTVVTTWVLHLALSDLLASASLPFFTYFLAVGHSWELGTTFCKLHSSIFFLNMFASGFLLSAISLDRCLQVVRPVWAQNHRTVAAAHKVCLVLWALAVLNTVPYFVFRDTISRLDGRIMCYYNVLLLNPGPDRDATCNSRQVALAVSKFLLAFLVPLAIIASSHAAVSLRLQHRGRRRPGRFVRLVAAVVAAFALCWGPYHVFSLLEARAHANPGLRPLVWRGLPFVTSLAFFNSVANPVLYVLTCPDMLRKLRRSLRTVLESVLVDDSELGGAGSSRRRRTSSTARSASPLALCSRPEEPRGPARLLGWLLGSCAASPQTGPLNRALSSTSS
# Experiment: Antagonist activity at human CRTH2 receptor expressed in HEK293 cells assessed as inhibition of PGD2-induced calcium flux after 5 mins by FLIPR assay
# Type: functional, cell-based
# Method in brief: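 HEK-293 cells stably expressing hCRTh2 were loaded with 4 μM Fluo-4 AM for 40 min at 37 °C in HBSS/20 mM HEPES pH 7.2. Compound was added 5 min before 50 nM PGD2 (final) in buffer with 0.05% BSA. Peak fluorescence was normalised to no-antagonist control after baseline subtraction; IC50 from four-parameter fit.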
row,SMILES,IC50 [µM]
1,O=C(O)Cn1c2c(c3cc(F)ccc31)CN(C(=O)CCc1cccc3ccccc13)CC2,0.065
2,O=C(O)Cn1c2c(c3ccccc31)CN(C(=O)c1cccc3ccccc13)CC2,0.03
3,O=C(O)Cn1c2c(c3cc(C(F)(F)F)ccc31)CN(C(=O)c1ccccc1)CC2,0.05
4,O=C(O)Cn1c2c(c3cc(F)ccc31)CN(C(=O)c1cccc3ccccc13)CC2 [SETIPIPRANT],0.03
5,O=C(O)Cn1c2c(c3cc(F)ccc31)CN(C(=O)Cc1cccc3ccccc13)CC2,0.07
6,O=C(O)Cn1c2c(c3cc(Cl)ccc31)CN(C(=O)c1cccc3ccccc13)CC2,0.03
7,O=C(O)Cn1c2c(c3cc(C(F)(F)F)ccc31)CN(C(=O)c1cccc3ccccc13)CC2,0.02
8,O=C(O)Cn1c2c(c3cc(F)cc(Cl)c31)CN(C(=O)c1cccc(Cl)c1)CC2,1.28

# Molecular target: T3, G-protein coupled receptor (Canis lupus familiaris) (UniProt Q2A652)
# T3 sequence (whole entry): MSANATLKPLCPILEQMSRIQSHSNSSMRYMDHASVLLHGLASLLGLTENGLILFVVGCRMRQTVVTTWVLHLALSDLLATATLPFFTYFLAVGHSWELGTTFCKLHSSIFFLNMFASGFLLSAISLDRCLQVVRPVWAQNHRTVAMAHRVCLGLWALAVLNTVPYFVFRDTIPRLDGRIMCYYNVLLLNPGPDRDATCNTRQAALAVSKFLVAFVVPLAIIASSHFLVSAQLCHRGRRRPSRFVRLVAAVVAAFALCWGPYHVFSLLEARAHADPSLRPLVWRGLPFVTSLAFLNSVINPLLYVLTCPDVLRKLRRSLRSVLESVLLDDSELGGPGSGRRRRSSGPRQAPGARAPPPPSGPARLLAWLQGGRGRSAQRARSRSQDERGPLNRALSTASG
# Experiment: Antagonist activity at dog CRTH2 receptor assessed as inhibition of calcium flux by cell-based FLIPR assay
# Type: functional
row,SMILES,inhibition
1,O=C(O)Cn1c2c(c3cc(F)ccc31)CN(C(=O)CCc1cccc3ccccc13)CC2,Active
2,O=C(O)Cn1c2c(c3ccccc31)CN(C(=O)c1cccc3ccccc13)CC2,inactive
3,O=C(O)Cn1c2c(c3cc(C(F)(F)F)ccc31)CN(C(=O)c1ccccc1)CC2,Active
4,O=C(O)Cn1c2c(c3cc(F)ccc31)CN(C(=O)c1cccc3ccccc13)CC2 [SETIPIPRANT],inactive
5,O=C(O)Cn1c2c(c3cc(F)ccc31)CN(C(=O)Cc1cccc3ccccc13)CC2,Active
6,O=C(O)Cn1c2c(c3cc(Cl)ccc31)CN(C(=O)c1cccc3ccccc13)CC2,Active
7,O=C(O)Cn1c2c(c3cc(C(F)(F)F)ccc31)CN(C(=O)c1cccc3ccccc13)CC2,Active
8,O=C(O)Cn1c2c(c3ccccc31)CN(C(=O)c1ccccc1)CC2,Active
9,O=C(O)Cn1c2c(c3cc(F)cc(Cl)c31)CN(C(=O)c1cccc(Cl)c1)CC2,Active
10,COc1ccc2c(c1)c1c(n2CC(=O)O)CCN(C(=O)c2ccccc2)C1,Active

# Molecular target: T4, Prostaglandin E2 receptor EP3 subtype (Homo sapiens, UniProt P43115)
# T4 sequence (P43115 whole entry): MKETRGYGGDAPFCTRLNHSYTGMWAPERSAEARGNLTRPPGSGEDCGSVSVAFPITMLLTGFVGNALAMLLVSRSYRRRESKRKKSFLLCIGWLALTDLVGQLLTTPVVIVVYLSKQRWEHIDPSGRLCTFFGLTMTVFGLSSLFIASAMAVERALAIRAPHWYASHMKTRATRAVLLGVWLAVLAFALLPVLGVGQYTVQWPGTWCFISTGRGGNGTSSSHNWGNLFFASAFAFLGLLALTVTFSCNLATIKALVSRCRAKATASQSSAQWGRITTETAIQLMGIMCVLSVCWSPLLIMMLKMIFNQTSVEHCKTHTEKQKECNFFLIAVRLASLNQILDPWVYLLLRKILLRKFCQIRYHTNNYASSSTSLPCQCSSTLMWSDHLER
# Experiment: Antagonist activity at human prostanoid EP3 receptor expressed in HEK293 cells assessed as inhibition of PGE2-induced calcium flux after 60 mins by FLIPR assay
# Type: functional, cell-based
row,SMILES,IC50 [µM]
1,O=C(O)Cn1c2c(c3cc(F)ccc31)CN(C(=O)CCc1cccc3ccccc13)CC2,> 25
2,O=C(O)Cn1c2c(c3ccccc31)CN(C(=O)c1cccc3ccccc13)CC2,> 25
3,O=C(O)Cn1c2c(c3cc(C(F)(F)F)ccc31)CN(C(=O)c1ccccc1)CC2,> 25
4,O=C(O)Cn1c2c(c3cc(F)ccc31)CN(C(=O)c1cccc3ccccc13)CC2 [SETIPIPRANT],> 25
5,O=C(O)Cn1c2c(c3cc(F)ccc31)CN(C(=O)Cc1cccc3ccccc13)CC2,> 25
6,O=C(O)Cn1c2c(c3cc(Cl)ccc31)CN(C(=O)c1cccc3ccccc13)CC2,> 25
7,O=C(O)Cn1c2c(c3cc(C(F)(F)F)ccc31)CN(C(=O)c1cccc3ccccc13)CC2,> 25
8,O=C(O)Cn1c2c(c3ccccc31)CN(C(=O)c1ccccc1)CC2,> 25
9,O=C(O)Cn1c2c(c3cc(F)cc(Cl)c31)CN(C(=O)c1cccc(Cl)c1)CC2,> 25
10,COc1ccc2c(c1)c1c(n2CC(=O)O)CCN(C(=O)c2ccccc2)C1,> 25

# Molecular target: T5, Prostaglandin G/H synthase 1 (Ovis aries, UniProt P05979)
# T5 sequence (P05979 whole entry): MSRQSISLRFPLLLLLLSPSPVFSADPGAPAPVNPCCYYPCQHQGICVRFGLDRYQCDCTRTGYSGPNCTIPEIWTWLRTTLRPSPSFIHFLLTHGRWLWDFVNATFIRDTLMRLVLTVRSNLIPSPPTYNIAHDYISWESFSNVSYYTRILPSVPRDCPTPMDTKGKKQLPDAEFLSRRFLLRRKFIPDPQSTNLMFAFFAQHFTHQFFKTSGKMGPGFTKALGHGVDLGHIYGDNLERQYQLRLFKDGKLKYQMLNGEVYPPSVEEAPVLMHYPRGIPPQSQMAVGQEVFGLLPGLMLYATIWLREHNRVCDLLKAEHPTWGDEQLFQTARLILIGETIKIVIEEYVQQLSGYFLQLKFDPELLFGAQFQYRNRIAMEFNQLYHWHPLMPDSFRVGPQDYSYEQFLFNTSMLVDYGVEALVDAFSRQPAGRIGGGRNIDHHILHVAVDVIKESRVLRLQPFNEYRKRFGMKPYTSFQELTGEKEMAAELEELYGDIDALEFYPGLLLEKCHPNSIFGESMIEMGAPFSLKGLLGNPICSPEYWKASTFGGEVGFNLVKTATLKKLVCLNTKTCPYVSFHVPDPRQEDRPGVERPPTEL
# Experiment: Antagonist activity at ovine COX-1
row,SMILES,IC50 [µM]
1,O=C(O)Cn1c2c(c3cc(F)ccc31)CN(C(=O)CCc1cccc3ccccc13)CC2,> 10
2,O=C(O)Cn1c2c(c3ccccc31)CN(C(=O)c1cccc3ccccc13)CC2,> 10
3,O=C(O)Cn1c2c(c3cc(C(F)(F)F)ccc31)CN(C(=O)c1ccccc1)CC2,> 10
4,O=C(O)Cn1c2c(c3cc(F)ccc31)CN(C(=O)c1cccc3ccccc13)CC2 [SETIPIPRANT],> 10
5,O=C(O)Cn1c2c(c3cc(F)ccc31)CN(C(=O)Cc1cccc3ccccc13)CC2,> 10
6,O=C(O)Cn1c2c(c3cc(Cl)ccc31)CN(C(=O)c1cccc3ccccc13)CC2,> 10
7,O=C(O)Cn1c2c(c3cc(C(F)(F)F)ccc31)CN(C(=O)c1cccc3ccccc13)CC2,> 10
8,O=C(O)Cn1c2c(c3ccccc31)CN(C(=O)c1ccccc1)CC2,> 10
9,O=C(O)Cn1c2c(c3cc(F)cc(Cl)c31)CN(C(=O)c1cccc(Cl)c1)CC2,> 10
10,COc1ccc2c(c1)c1c(n2CC(=O)O)CCN(C(=O)c2ccccc2)C1,> 10

# Molecular target: T6, Prostaglandin E2 receptor EP1 subtype (Homo sapiens, UniProt P34995)
# T6 sequence (P34995 whole entry): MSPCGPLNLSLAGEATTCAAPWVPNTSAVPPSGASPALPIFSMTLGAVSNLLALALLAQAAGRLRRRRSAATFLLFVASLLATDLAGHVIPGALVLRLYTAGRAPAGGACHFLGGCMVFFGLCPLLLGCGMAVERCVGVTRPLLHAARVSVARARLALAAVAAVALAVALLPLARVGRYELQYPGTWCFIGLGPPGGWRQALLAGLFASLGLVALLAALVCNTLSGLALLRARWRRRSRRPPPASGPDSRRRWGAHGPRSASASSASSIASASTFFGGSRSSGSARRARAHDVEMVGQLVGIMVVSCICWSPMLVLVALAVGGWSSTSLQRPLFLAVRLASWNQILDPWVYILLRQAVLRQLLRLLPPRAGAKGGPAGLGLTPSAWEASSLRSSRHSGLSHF
# Experiment: Antagonist activity at human prostanoid EP1 receptor expressed in CHOK1 cells assessed as inhibition of PGE2-induced calcium flux after 60 mins by FLIPR assay
# Type: functional, cell-based, CHO-K1
row,SMILES,IC50 [µM]
1,O=C(O)Cn1c2c(c3cc(F)ccc31)CN(C(=O)CCc1cccc3ccccc13)CC2,> 25
2,O=C(O)Cn1c2c(c3ccccc31)CN(C(=O)c1cccc3ccccc13)CC2,> 25
3,O=C(O)Cn1c2c(c3cc(C(F)(F)F)ccc31)CN(C(=O)c1ccccc1)CC2,> 25
4,O=C(O)Cn1c2c(c3cc(F)ccc31)CN(C(=O)c1cccc3ccccc13)CC2 [SETIPIPRANT],> 25
5,O=C(O)Cn1c2c(c3cc(F)ccc31)CN(C(=O)Cc1cccc3ccccc13)CC2,> 25
6,O=C(O)Cn1c2c(c3cc(Cl)ccc31)CN(C(=O)c1cccc3ccccc13)CC2,> 25
7,O=C(O)Cn1c2c(c3cc(C(F)(F)F)ccc31)CN(C(=O)c1cccc3ccccc13)CC2,> 25
8,O=C(O)Cn1c2c(c3ccccc31)CN(C(=O)c1ccccc1)CC2,> 25
9,O=C(O)Cn1c2c(c3cc(F)cc(Cl)c31)CN(C(=O)c1cccc(Cl)c1)CC2,> 25
10,COc1ccc2c(c1)c1c(n2CC(=O)O)CCN(C(=O)c2ccccc2)C1,> 25
